Reference: ChEMBL document CHEMBL1165965, “Synthesis and structure-activity relationships of 1,2,3,4-tetrahydropyrido[2,3-b]pyrazines as potent and selective inhibitors of the anaplastic lymphoma kinase” (Bioorg Med Chem, 2010)

Experiments:
[1] = biological target: Insulin receptor (Homo sapiens) (UniProt P06213); test: Inhibition of INSR at 1 uM
Procedure, shortened: (§1)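 Single-concentration screen on the Ambit KINOMEscan platform, run against a panel of 250–400 kinases. Per-kinase inhibition was also summarized as S(90), the fraction of kinases inhibited by more than 90%.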

[2] = tested on: Mast/stem cell growth factor receptor Kit (Homo sapiens), P10721 [V559D]; test: Inhibition of KIT V559D mutant at 1 uM; procedure, shortened: as §1
Sequence of Mast/stem cell growth factor receptor Kit (Homo sapiens), P10721 [V559D] (P10721 whole entry V559D, canonical isoform): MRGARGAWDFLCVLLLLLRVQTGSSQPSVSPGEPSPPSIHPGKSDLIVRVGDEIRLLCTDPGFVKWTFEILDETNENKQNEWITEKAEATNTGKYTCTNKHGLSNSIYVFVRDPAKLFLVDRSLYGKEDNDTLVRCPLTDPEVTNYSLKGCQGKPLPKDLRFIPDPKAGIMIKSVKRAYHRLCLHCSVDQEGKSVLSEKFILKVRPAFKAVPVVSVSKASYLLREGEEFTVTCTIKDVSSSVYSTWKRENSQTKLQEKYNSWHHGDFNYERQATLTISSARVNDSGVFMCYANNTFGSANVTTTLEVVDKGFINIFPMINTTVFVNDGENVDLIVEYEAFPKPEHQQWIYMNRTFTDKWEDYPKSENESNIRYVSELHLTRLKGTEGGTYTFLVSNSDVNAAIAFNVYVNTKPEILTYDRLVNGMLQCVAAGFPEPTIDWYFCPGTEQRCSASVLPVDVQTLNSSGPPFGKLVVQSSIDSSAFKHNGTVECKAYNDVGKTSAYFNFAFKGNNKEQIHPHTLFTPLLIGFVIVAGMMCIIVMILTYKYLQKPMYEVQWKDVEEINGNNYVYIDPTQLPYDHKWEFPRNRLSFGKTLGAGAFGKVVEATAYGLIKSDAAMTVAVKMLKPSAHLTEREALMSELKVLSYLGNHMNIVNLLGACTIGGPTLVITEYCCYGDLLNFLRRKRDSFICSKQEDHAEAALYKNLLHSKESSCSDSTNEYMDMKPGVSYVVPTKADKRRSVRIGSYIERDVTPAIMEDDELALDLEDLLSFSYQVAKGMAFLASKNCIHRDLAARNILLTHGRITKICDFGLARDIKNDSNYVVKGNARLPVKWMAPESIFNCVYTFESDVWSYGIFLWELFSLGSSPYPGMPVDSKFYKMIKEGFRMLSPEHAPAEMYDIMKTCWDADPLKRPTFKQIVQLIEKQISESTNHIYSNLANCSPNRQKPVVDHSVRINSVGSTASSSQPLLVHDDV

[3] = tested on: Phosphatidylinositol 4,5-bisphosphate 3-kinase catalytic subunit alpha isoform (Homo sapiens), P42336 [E545A]; test: Inhibition of PIK3CA E545A mutant at 1 uM
Sequence of Phosphatidylinositol 4,5-bisphosphate 3-kinase catalytic subunit alpha isoform (Homo sapiens), P42336 [E545A] (P42336 whole entry E545A, canonical isoform): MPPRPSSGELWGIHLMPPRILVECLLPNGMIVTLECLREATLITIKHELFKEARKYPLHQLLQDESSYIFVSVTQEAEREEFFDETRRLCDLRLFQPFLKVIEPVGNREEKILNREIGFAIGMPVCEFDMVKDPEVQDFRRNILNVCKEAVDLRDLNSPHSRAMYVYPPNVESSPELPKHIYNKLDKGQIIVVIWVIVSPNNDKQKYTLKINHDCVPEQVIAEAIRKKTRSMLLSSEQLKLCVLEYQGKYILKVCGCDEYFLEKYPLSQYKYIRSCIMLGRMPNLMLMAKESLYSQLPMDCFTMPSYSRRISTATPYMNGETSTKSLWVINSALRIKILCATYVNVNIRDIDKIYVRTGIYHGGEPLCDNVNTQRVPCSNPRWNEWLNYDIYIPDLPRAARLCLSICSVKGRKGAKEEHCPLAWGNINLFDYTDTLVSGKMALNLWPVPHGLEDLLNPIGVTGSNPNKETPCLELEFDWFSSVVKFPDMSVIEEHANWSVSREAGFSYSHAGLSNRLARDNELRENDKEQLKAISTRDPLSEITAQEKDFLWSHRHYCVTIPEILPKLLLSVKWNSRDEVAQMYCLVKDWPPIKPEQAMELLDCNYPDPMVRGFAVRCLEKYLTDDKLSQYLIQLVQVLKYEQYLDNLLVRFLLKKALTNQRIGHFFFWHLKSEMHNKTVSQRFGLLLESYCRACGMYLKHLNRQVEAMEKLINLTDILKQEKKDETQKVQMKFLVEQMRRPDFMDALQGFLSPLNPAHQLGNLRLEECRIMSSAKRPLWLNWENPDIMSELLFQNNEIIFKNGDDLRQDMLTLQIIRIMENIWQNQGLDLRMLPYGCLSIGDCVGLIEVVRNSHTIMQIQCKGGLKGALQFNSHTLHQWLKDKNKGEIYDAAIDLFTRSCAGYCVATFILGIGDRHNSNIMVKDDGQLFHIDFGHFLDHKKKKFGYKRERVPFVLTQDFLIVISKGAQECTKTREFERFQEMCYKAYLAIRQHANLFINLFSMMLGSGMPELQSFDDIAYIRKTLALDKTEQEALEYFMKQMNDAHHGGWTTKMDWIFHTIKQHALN

[4] = biological target: TGF-beta receptor type-2 (Homo sapiens) (UniProt P37173); test: Inhibition of TGFBR2 at 1 uM
Sequence of TGF-beta receptor type-2 (Homo sapiens) (P37173 whole entry): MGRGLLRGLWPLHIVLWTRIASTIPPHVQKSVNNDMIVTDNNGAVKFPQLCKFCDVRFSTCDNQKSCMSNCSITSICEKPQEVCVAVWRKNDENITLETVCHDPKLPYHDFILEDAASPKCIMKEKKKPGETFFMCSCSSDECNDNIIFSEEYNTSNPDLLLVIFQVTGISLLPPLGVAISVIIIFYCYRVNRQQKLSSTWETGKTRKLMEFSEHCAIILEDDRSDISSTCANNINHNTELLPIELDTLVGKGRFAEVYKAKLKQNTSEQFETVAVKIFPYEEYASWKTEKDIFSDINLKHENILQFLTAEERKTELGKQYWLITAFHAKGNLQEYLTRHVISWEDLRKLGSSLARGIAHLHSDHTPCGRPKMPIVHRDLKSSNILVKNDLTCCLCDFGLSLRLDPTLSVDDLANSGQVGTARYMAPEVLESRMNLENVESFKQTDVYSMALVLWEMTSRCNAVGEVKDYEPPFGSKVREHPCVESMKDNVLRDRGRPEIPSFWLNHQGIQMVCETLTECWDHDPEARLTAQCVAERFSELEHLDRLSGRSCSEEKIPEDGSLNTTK

[5] = biological target: T1, Testis-specific serine/threonine-protein kinase 1 (Homo sapiens) (UniProt Q9BXA7); test: Inhibition of TSSK1B at 1 uM
T1 sequence (whole entry): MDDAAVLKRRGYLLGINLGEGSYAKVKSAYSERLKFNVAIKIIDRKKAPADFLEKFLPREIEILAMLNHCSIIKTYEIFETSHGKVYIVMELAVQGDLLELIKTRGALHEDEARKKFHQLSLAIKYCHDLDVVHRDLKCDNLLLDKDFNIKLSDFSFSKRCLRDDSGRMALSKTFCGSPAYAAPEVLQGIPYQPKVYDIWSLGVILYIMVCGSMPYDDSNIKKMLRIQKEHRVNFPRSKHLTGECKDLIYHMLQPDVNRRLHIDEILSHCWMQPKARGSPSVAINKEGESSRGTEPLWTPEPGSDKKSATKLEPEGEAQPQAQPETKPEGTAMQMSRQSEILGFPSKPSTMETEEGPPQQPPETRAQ

[6] = biological target: T2, NUAK family SNF1-like kinase 1 (Homo sapiens) (UniProt O60285); test: Inhibition of ARK5 at 1 uM
T2 sequence (whole entry): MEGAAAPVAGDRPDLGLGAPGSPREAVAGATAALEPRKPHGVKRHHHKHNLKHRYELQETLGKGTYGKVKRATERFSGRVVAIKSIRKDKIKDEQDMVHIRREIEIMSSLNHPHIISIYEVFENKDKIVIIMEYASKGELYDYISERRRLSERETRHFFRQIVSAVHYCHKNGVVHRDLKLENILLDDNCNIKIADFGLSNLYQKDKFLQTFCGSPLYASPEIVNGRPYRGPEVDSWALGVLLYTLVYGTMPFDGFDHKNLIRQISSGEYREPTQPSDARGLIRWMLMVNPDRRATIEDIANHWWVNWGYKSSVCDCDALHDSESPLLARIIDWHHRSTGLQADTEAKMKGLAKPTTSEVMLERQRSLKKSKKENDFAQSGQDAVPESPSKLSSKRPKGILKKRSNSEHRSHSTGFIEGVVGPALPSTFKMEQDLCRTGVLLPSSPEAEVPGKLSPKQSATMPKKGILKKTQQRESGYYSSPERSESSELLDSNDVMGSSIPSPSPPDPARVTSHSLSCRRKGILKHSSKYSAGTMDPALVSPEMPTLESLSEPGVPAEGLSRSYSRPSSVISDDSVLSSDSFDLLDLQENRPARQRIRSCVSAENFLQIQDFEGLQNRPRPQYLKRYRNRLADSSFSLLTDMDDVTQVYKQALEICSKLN

[7] = biological target: T3, Discoidin domain-containing receptor 2 (Homo sapiens) (UniProt Q16832); test: Inhibition of DDR2 at 1 uM
T3 sequence (whole entry): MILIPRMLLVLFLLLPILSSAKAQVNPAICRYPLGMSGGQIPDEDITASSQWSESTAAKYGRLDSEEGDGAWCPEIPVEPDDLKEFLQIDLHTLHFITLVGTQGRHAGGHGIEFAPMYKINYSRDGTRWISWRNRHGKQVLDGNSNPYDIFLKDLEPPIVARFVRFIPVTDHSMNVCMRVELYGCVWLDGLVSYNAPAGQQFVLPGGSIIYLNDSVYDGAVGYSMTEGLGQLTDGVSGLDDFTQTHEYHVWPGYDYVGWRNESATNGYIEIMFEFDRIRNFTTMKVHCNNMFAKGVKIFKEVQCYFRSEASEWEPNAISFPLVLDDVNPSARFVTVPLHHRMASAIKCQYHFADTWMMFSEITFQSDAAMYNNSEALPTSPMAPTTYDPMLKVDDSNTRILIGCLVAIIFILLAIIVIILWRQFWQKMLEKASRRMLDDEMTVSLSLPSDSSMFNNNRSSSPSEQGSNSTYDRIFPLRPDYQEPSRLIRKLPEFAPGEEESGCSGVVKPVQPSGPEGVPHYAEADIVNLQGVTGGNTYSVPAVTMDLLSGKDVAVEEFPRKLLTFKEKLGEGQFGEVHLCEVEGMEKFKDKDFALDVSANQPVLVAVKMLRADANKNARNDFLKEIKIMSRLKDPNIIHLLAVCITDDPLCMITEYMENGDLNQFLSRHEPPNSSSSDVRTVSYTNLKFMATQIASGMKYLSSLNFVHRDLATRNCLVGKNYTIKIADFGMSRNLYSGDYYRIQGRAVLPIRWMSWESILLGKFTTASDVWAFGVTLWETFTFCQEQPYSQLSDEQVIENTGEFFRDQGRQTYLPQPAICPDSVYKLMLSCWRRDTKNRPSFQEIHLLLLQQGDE

[8] = biological target: Mitogen-activated protein kinase 3 (Homo sapiens) (UniProt P27361); test: Inhibition of ERK1 at 1 uM
Sequence of Mitogen-activated protein kinase 3 (Homo sapiens) (P27361 whole entry): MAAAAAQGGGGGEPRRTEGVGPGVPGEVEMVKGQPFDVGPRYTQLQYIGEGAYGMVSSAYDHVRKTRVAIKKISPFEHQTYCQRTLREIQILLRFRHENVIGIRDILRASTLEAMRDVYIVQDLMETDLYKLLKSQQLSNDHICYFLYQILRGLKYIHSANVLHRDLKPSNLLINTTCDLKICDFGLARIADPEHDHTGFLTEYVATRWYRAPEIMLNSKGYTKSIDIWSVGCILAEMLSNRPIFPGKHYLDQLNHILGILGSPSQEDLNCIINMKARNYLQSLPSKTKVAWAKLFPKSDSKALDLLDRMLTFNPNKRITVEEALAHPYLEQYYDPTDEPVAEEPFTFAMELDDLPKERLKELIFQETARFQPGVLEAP
Procedure, shortened: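 Single-concentration screen using Ambit Bioscience KINOMEscan technology across a panel of 250–400 kinases. Per-kinase inhibition from this screen was summarized as S(90), the fraction of kinases inhibited by more than 90%.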

[9] = biological target: Mitogen-activated protein kinase 4 (Homo sapiens) (UniProt P31152); test: Inhibition of ERK4 at 1 uM
Sequence of Mitogen-activated protein kinase 4 (Homo sapiens) (P31152 whole entry): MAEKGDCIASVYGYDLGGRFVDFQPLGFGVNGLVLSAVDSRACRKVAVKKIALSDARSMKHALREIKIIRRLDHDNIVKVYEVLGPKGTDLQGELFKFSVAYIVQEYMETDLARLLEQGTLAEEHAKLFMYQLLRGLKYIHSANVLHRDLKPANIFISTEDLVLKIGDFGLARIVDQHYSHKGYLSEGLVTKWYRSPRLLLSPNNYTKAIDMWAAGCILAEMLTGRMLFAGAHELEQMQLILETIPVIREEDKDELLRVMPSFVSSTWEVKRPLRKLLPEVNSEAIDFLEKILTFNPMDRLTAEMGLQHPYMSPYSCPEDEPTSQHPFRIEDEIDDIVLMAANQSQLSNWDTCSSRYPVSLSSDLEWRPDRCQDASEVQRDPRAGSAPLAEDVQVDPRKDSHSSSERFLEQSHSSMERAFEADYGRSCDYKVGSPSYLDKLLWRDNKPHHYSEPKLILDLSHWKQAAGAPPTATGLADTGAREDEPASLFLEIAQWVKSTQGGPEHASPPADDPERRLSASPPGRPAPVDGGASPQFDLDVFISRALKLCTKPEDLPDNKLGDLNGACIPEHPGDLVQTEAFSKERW

[10] = biological target: T4, Mitogen-activated protein kinase 15 (Homo sapiens) (UniProt Q8TD08); test: Inhibition of ERK8 at 1 uM
T4 sequence (whole entry): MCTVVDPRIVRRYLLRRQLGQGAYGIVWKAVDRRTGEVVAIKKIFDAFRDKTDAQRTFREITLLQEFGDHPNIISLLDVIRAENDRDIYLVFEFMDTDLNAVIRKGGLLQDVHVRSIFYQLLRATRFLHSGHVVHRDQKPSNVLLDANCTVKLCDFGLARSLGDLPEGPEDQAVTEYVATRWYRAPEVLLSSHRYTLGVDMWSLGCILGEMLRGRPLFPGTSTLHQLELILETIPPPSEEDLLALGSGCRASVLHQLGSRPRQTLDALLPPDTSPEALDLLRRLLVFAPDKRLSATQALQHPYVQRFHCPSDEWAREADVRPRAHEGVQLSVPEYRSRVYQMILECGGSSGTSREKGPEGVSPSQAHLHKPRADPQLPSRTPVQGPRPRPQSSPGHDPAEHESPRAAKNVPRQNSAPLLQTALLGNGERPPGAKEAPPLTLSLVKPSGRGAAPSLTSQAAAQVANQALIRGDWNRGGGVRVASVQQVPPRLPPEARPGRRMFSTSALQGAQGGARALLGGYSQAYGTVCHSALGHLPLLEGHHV

Sequence of Insulin receptor (Homo sapiens) (P06213 28-758 limits assumed): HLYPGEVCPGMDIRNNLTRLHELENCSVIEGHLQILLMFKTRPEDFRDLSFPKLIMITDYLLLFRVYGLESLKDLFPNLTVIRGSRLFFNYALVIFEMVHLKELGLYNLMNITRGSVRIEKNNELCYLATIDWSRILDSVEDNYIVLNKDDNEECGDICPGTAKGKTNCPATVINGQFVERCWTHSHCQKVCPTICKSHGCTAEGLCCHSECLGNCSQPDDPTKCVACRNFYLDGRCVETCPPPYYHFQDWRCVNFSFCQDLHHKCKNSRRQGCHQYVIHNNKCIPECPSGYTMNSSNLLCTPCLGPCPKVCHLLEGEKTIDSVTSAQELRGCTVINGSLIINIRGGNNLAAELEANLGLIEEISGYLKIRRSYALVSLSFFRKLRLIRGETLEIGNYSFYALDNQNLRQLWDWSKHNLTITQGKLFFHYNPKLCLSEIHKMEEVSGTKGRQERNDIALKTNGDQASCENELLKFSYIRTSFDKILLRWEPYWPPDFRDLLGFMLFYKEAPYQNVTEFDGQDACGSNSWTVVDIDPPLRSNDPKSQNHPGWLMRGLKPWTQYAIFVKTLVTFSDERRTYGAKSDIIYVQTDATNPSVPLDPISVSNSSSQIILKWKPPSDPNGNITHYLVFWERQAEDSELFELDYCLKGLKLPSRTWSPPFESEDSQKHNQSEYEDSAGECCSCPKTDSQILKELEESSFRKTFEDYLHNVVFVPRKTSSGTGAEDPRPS
Sequence of Insulin receptor (Homo sapiens) (P06213 763-1382 limits assumed): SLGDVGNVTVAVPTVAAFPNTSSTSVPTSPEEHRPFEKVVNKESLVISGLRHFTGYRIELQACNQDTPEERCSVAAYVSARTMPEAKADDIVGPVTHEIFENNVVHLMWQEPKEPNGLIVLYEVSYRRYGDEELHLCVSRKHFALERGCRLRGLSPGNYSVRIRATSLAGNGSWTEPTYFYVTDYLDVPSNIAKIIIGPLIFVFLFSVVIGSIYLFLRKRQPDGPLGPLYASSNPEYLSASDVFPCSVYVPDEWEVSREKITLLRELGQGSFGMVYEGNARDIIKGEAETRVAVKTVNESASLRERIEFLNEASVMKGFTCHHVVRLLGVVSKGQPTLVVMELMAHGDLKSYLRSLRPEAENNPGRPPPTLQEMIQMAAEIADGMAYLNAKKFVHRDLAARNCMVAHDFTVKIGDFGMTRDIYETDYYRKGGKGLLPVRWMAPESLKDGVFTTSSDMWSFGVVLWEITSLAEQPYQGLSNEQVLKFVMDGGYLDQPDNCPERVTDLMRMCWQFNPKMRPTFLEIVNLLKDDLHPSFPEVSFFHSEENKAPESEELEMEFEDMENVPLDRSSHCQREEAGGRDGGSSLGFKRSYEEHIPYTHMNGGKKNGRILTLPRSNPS

Compound | inhibition [1] [%] | inhibition [2] [%] | inhibition [3] [%] | inhibition [4] [%] | inhibition [5] [%] | inhibition [6] [%] | inhibition [7] [%] | inhibition [8] [%] | inhibition [9] [%] | inhibition [10] [%]
CN1CCN(c2ccc(-c3cnc4c(c3)N(Cc3cc(F)ccc3F)CCN4)cn2)CC1 | < 50 | < 50 | < 50 | < 50 | < 50 | 96 | < 50 | < 50 | < 50 | < 50
O=C(c1ccc(-c2cnc3c(c2)N(Cc2cc(Cl)ccc2C(F)(F)F)CCN3)cc1)N1CCC(N2CCCC2)CC1 | < 50 | 91.9 | – | < 50 | – | – | < 50 | < 50 | – | –
O=C(c1ccc(-c2cnc3c(c2)N(Cc2cc(Cl)ccc2C(F)(F)F)CCN3)cc1)N1CCCCC1 | < 50 | < 50 | – | < 50 | – | – | – | < 50 | – | –
CN1CCN(c2ccc(-c3cnc4c(c3)N(Cc3c(F)ccc(F)c3Cl)CCN4)cn2)CC1 | < 50 | 69 | < 50 | < 50 | < 50 | 92 | < 50 | < 50 | < 50 | < 50
COC1CCN(C(=O)c2ccc(-c3cnc4c(c3)N(Cc3cc(Cl)ccc3C(F)(F)F)CCN4)cc2)CC1 | < 50 | < 50 | – | < 50 | – | – | < 50 | < 50 | – | –
O=C(O)c1ccc(-c2cnc3c(c2)N(Cc2cc(Cl)ccc2C(F)(F)F)CCN3)cc1 | < 50 | < 50 | – | < 50 | – | – | – | < 50 | – | –
CC(=O)N1CCN(c2cc(-c3cnc4c(c3)N(Cc3cc(Cl)ccc3C(F)(F)F)CCN4)ccn2)CC1 | < 50 | < 50 | < 50 | < 50 | < 50 | 90 | < 50 | < 50 | < 50 | < 50
FC(F)(F)c1ccc(Cl)cc1CN1CCNc2ncc(-c3ccnc(N4CCNCC4)c3)cc21 | < 50 | 97 | < 50 | < 50 | < 50 | 88 | < 50 | < 50 | < 50 | < 50
CN1CCN(c2ccc(-c3cnc4c(c3)N(Cc3cc(Cl)ccc3C(F)(F)F)CCN4)cn2)CC1 | < 50 | < 50 | < 50 | < 50 | < 50 | 92 | < 50 | < 50 | < 50 | < 50
CN1CCN(c2ccc(-c3cnc4c(c3)N(Cc3cc(Cl)ccc3Cl)CCN4)cn2)CC1 | < 50 | 82 | < 50 | < 50 | < 50 | 94 | < 50 | < 50 | < 50 | < 50
